# NPY1 pot ag: potentiators or agonists of human neuropeptide Y receptor Y1; NPY-Y1 expressing cells, potentiator/agonist activation; activation, % at 3.6 µM; P25929; actives 0.37% (n = 220,000); in the data active = activation above about 33%, passing the limit was not always enough;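 note: cells stimulated with NPY at EC10 then isoproterenol at EC100; 0% = low agonist plus stimulus and 100% = saturating agonist plus stimulus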
# NPY-Y1 antag: blocks the human neuropeptide Y Y1 receptor. AID 1040. inhibition, % at 3.6 µM. HEK293-CNG Y1 cells, membrane potential fluorescence; NPY at EC95, then isoproterenol. P25929. actives 1% (n = 200,000);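 active = inhibition above the campaign mean inhibition of all tested compounds plus 3 SD, cut at about 20% in these data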;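 note: 0% = DMSO wells given NPY plus isoproterenol and 100% = isoproterenol alone without NPY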
#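 Material: HEK293 Y1/CNG channel cell line | Also added: NPY (25 nM), isoproterenol (1 µM), Ro 20-1724 (25 µM) | Compound: One concentration, 3.6 µM, in 0.4% DMSO | Schedule: 3 h dye uptake, 1 h room-temperature compound, 45 min post-isoproterenol | Signal: Membrane-potential fluorescent dye readout | Read-out: % inhibition of NPY effect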
# RAM inhibit: yeast RAM network inhibition | S. cerevisiae dse1pr::URA3 reporter, 5-FOA growth OD615, 2 d; analog-sensitive cbk1-as2 kinase mutant strain | inhibition, % at 50 µM | actives 1.8% (n = 190,000) | AID 868;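 active = inhibition above a set limit, 3 SD over mean compound inhibition, cut at about 8.4% in these data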;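 note: 0% = DMSO-only wells with no growth and 100% = 10 µM 1-NA-PP1 full growth; inhibition rescues growth on 5-FOA so higher OD means more RAM inhibition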
# NPY Y2 blocker: antagonists of human neuropeptide Y receptor Y2; P49146; NPY-Y2 expressing cells, antagonist mode; inhibition, % at 2.7 µM; actives 0.99% (n = 140,000); in the data active = inhibition above about 17%;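 note: 0% = vehicle with agonist challenge and 100% = reference antagonist with challenge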
# Target sequence (P49146 whole entry, looked up): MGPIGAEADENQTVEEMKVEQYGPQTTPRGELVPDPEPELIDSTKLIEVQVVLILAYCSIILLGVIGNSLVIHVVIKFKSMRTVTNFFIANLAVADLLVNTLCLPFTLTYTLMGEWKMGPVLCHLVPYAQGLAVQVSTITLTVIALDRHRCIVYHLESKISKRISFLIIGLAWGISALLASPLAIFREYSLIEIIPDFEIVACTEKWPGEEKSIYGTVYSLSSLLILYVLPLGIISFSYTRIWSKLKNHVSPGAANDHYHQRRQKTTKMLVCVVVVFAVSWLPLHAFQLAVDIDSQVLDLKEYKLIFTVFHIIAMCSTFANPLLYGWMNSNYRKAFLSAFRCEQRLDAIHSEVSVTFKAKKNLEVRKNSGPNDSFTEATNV
# WT yeast gro inh: growth inhibition of WT yeast, mitochondrial fusion screen. AID 1362. actives 2.1% (n = 190,000). inhibition, % at 10 µM. mitochondrial fusion phenotypic screen, WT strain; in the data active = inhibition above about 58%; tested in S. cerevisiae
# NPY-Y2 PAM-ag: potentiates or activates human NPY-Y2 receptor. P49146. cells expressing NPY-Y2, potentiator/agonist read-out. activation, % at 3.6 µM. actives 0.45% (n = 220,000); in the data active = activation above about 27%;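 note: cells stimulated with NPY near EC25 plus isoproterenol at EC100; 0% = vehicle plus submaximal agonist and 100% = vehicle plus saturating agonist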
# An asterisk follows results filed as active; nt = no result shown. Hits are enriched below; roughly 4.9% of the tested compounds scored in any of these assays.
SMILES,NPY1 pot ag,NPY-Y1 antag,RAM inhibit,NPY Y2 blocker,WT yeast gro inh,NPY-Y2 PAM-ag
Cc1c(C(=O)c2ccc(Cl)c(Cl)c2)cnc2cc3c(cc12)OCO3,-26.3,11.7,0.0,5.6,61.2*,-8.0
Cc1cccc(N2CCN(Cc3nc(-c4ccccc4Cl)oc3C)CC2)n1,-17.6,20.4*,1.0,nt,31.3,-39.0
CC1(C)OC2OC(C(=O)N/N=C/c3cc(Br)ccc3O)C3OC(C)(C)OC3C2O1 (configuration not stated),13.2,2.0,1.5,7.0,-10.7,6.1
Cn1nnc(NC(=S)NC(=O)c2ccc(-c3ccc(Br)cc3)o2)n1,-14.5,10.4,1.4,nt,58.5*,-23.4
CCc1nc2ccc(F)cc2c(C(=O)NC2CCCCC2C)c1C (configuration not stated),-81.9,35.3*,1.4,28.7*,9.2,-53.4
CCOc1nc(C)cc(C)c1S(=O)(=O)c1ccc(Cl)cc1,-7.4,4.9,8.7*,nt,-7.8,-4.8
C/C(=N\O)c1ccc2c3c([nH]c2c1)CCCC3,-3.1,-5.4,0.3,0.9,73.8*,20.6
FC(F)(F)c1nnc(-c2ccccc2)nc1Sc1ccccc1,-16.9,4.4,7.8,-0.5,21.0,-9.4
COC(=O)[C@@]1(Cc2ccc(F)cc2)[C@H]2c3cc(C(=O)N(C)C)n(Cc4ccccc4)c3C[C@H]2CN1C(=O)c1ccccc1,-11.4,32.5*,6.3,20.9*,48.1,3.0
O=C(CC1NC2CCCCC2NC1=O)Nc1ccc2c(c1)OCO2 (configuration not stated),10.5,-2.0,0.5,1.6,-6.6,4.6
Cc1ccc(NC(=O)c2c(C(F)(F)F)nn(C)c2SCc2cccc(C(F)(F)F)c2)cc1C,34.2,10.9,7.7,11.2,38.9,21.3
CCCNc1nc2c(c(=O)[nH]c(=O)n2C)n1Cc1cccc(Br)c1,15.6,-3.1,4.8,0.6,4.3,12.6
CCc1nc(NCC2CCCO2)c(C#N)c2c1COC(C)(C)C2 (configuration not stated),-32.8,5.4,0.2,1.8,3.3,-3.3
Cn1nnnc1SCC(=O)Nc1ccccc1C(N)=O,-10.0,-2.4,3.2,nt,3.3,0.2
CCCCCCCCOC(=O)CCc1c(C)[nH]c(=S)[nH]c1=O,2.6,-2.5,8.8*,2.8,9.8,-6.5
COc1ccc(-c2noc(CSc3nnc(Cc4ccccc4)n3-c3ccc(Cl)cc3)n2)cc1,-6.6,8.5,10.5*,8.3,60.3*,-24.9
Cc1cc(OCC(=O)Nc2ccncc2)c(C)cc1Br,13.4,4.3,1.6,3.7,59.8*,25.1
CC(C)C(=O)NC(=S)Nc1ccc(S(=O)(=O)N(C)Cc2ccccc2)cc1,3.2,4.4,7.5,9.0,58.5*,-0.2
Cc1ccccc1NC(=O)Cc1ccccc1,14.5,0.5,1.0,1.1,-14.1,7.5
COc1ccc(CCn2c(N)c(S(=O)(=O)c3cccs3)c3nc4ccccc4nc32)cc1OC,19.9,-10.8,8.4*,-0.7,0.5,18.5
CC1=NN(C(N)=S)C(=O)C1N=Nc1ccccc1C (configuration not stated),17.4,1.2,4.3,1.0,65.3*,8.8
CC1=NN(c2ccccc2)C(=O)C1N=Nc1ccc(C)cc1 (configuration not stated),1.3,2.9,4.8,nt,7.0,-7.9
Cc1ccc2cc(CN(CCN3CCCC3)C(=O)Nc3ccc(F)cc3)c(=O)[nH]c2c1C,-55.5,25.5*,-0.5,4.6,-10.1,-29.3
FC(F)(F)C1CC(c2cccs2)Nc2ncnn21 (configuration not stated),8.5,-5.8,-1.1,2.0,-0.2,-0.6
Clc1ccc(-c2csc(Nc3cccnc3)n2)cc1,16.0,nt,nt,nt,nt,23.6
SMILES,NPY1 pot ag,NPY-Y1 antag,RAM inhibit,NPY Y2 blocker,WT yeast gro inh,NPY-Y2 PAM-ag
CCOc1cc(NC(=S)NCC2CCCO2)c(OCC)cc1NC(=O)c1cccc(C)c1 (configuration not stated),5.0,-2.8,3.9,1.0,13.7,0.9
CCOC(=O)N1CCN(C(=O)c2oc3ccc(S(=O)(=O)N4CCCCC4)cc3c2C)CC1,18.4,-5.4,2.3,-1.0,6.0,9.7
Cc1nn(-c2ccccc2)c(N)c1C(O)(C(F)(F)F)C(F)(F)F,-14.2,-1.3,0.2,-0.5,6.8,-7.8
Cc1nn(C)cc1NC(=O)CC12CC3CC(CC(C3)C1)C2,10.0,-2.4,4.2,1.4,11.8,-0.4
CCOC(=O)C1(Cc2ccc(Cl)cc2)CCN(Cc2cnc(N)nc2)CC1,-13.4,2.9,0.9,nt,-0.5,0.2
CCOC(=O)c1cc(-c2ccccc2)n(CC(=O)Nc2cccc(OC)c2)c1C,3.5,5.7,4.6,4.8,14.7,14.2
Cc1cc(N2CCOCC2)ccc1/C=C1\SC(=O)N(C(C)C)C1=O,-19.2,7.2,10.8*,-0.8,-10.7,-22.4
CCc1cccc(NC(=O)CCSCCC(=O)Nc2cccc(CC)c2)c1,5.8,0.2,9.9*,1.9,3.5,8.1
CCN(c1ccccc1)P(=O)(Nc1ccccc1)Nc1ccccc1,-9.6,nt,nt,nt,nt,-19.4
COc1ccc(/C=N/n2cnn(Cc3ccccc3Cl)c2=S)cc1OC,4.8,0.3,0.1,nt,32.0,5.0
O=C(CN(c1ccc(Br)cc1)S(=O)(=O)c1ccc(Cl)c([N+](=O)[O-])c1)NCCc1ccccc1,7.4,-5.2,3.5,nt,0.2,0.6
Cc1ccc(NS(=O)(=O)c2cc(C(=O)O)ccc2Cl)c(C)c1,1.8,-1.4,0.0,0.0,12.5,2.9
O=C(Nc1ccc(Cl)cc1)Nc1cc(S(=O)(=O)N2CCOCC2)ccc1N1CCCC1,-26.7,5.0,9.3*,0.8,-0.3,16.2
CC1=CC(C)(C)n2c(O)c(N=NC(N)=S)c3c(C)ccc1c32,1.4,-0.8,-0.1,1.0,6.3,1.7
COc1ccc(CC(=O)NCc2nnc(SCc3ccc([N+](=O)[O-])cc3)n2C)cc1,-5.9,-3.9,0.6,nt,-13.0,7.4
OC(COc1ccc2ccccc2c1Br)Cn1ccnc1 (configuration not stated),-0.8,-2.1,-0.1,-0.3,71.3*,8.0
CCN(CC)CC(=O)Nc1ccc2c(c1)Nc1ccccc1CC2,23.4,-3.2,0.1,0.3,10.8,25.9
O=C(Nc1ccccc1)c1ccc(NCc2cccnc2)c(S(=O)(=O)N2CCOCC2)c1,1.9,-2.8,-0.3,-0.3,12.8,-13.2
Cc1ccc(S(=O)(=O)N=S(CC2CC2(Cl)Cl)CC2CC2(Cl)Cl)cc1 (configuration not stated),-27.0,2.3,-1.2,5.6,1.4,-2.9
COc1ccc(N(C(=O)Cn2nnc3ccccc32)C(C(=O)NC(C)(C)C)c2ccc(OC)c(O)c2)cc1 (configuration not stated),4.6,-1.3,1.2,nt,-11.4,-11.1
S=c1[nH]nc(-c2cc(-c3ccsc3)n[nH]2)n1-c1cccc2ccccc12,8.2,10.1,-0.1,nt,4.3,-0.1
COc1cc(NS(=O)(=O)c2ccc(N/C=C\C(=O)c3ccc(C)cc3)cc2)nc(OC)n1,-9.5,-1.2,nt,3.7,nt,-0.7
O=C(N/N=C/c1ccccc1)c1sccc1OCc1ccc(F)cc1,-12.4,0.8,0.4,20.3*,5.6,-19.4

# Screening results deposited in PubChem by several laboratories.
